From ChEMBL document CHEMBL3769360, “Phthalimido-thiazoles as building blocks and their effects on the growth and morphology of Trypanosoma cruzi” (Eur J Med Chem, 2016)
Active and inactive are the calls of the source. The calls are words filed in the database; no cut-off is given here.

What was measured:
[1] = test system: Trypanosoma cruzi; assay: Trypanocidal activity against trypamostigote form of Trypanosoma cruzi Y infected in African green monkey Vero cells after 24 hrs by neubauer chamber method; type: functional, organism-based
Procedure, shortened: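 Y strain trypomastigotes harvested from Vero cell supernatants, 4 × 10^5 cells/well, compounds in triplicate, benznidazole as positive control. Incubated 24 h at 37 °C, 5% CO2. Motile parasites counted in a Neubauer chamber; untreated wells = 100%. IC50 by nonlinear regression over at least seven concentrations.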

[2] = test system: Trypanosoma cruzi; assay: Induction of ultrastructural changes in trypamostigote form of Trypanosoma cruzi Y assessed as dilated endoplasmic reticulum at 2 times IC50 after 24 hrs by uranyl acetate/lead citrate staining based transmission electron microscopic analysis; type: functional, organism-based
Procedure, shortened: (§1)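 Trypomastigotes exposed for 24 h in RPMI 1640 (pH 7.5, 20 mM HEPES, 10% FBS, antibiotics) with compound at 1× or 2× the set concentration. Fixed in 2.5% glutaraldehyde, 4% formaldehyde, 0.1 M cacodylate pH 6.8, postfixed in 2% OsO4. Acetone-dehydrated, epon-embedded, sections stained with uranyl acetate/lead citrate and examined by TEM against untreated parasites.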

[3] = test system: Trypanosoma cruzi; assay: Trypanocidal activity against epimastigote form of Trypanosoma cruzi Dm28c after 11 days by neubauer chamber method; type: functional; conditions: 264 h
[4] = test system: Trypanosoma cruzi; assay: Induction of ultrastructural changes in trypamostigote form of Trypanosoma cruzi Y assessed as loss of cytoplasmic material at IC50 after 24 hrs by uranyl acetate/lead citrate staining based transmission electron microscopic analysis; type: functional, organism-based; procedure, shortened: as §1
[5] = test system: Trypanosoma cruzi; assay: Induction of ultrastructural changes in trypamostigote form of Trypanosoma cruzi Y assessed as swelling of mitochondria at IC50 after 24 hrs by uranyl acetate/lead citrate staining based transmission electron microscopic analysis; type: functional, organism-based; procedure, shortened: as §1
[6] = test system: Trypanosoma cruzi; assay: Induction of ultrastructural changes in trypamostigote form of Trypanosoma cruzi Y assessed as swelling of kinetoplast at 2 times IC50 after 24 hrs by uranyl acetate/lead citrate staining based transmission electron microscopic analysis; type: functional, organism-based; procedure, shortened: as §1
[7] = test system: Trypanosoma cruzi; assay: Antitrypanosomal activity against trypamostigote form of Trypanosoma cruzi Y assessed as decrease in number of parasites after 24 hrs by scanning electron microscopic analysis; type: functional, organism-based
Procedure, shortened: (§2)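 Trypomastigotes cultured 24 h in RPMI 1640 (pH 7.5, 20 mM HEPES, 10% FBS, penicillin/streptomycin) with compound at two concentrations (1× and 2×). Washed in PBS and fixed in glutaraldehyde/formaldehyde in 0.1 M cacodylate pH 6.8, then OsO4 postfixed. Dehydrated in graded ethanol, CO2 critical-point dried, gold-coated and examined by SEM against untreated controls.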

[8] = test system: Trypanosoma cruzi; assay: Induction of apoptosis in trypamostigote form of Trypanosoma cruzi Y assessed as early apoptotic cells after 24 hrs by Annexin V-FITC/propidium iodide staining based flow cytometry; type: functional, organism-based
Procedure, shortened: (§3)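 Trypomastigotes (1 × 10^7) incubated 24 h at 37 °C with or without compound. Then labelled with annexin V-FITC and propidium iodide using a kit per the manufacturer's instructions and analysed by flow cytometry. Two independent experiments, each concentration in duplicate; comparison against untreated cells.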

[9] = test system: Trypanosoma cruzi; assay: Induction of ultrastructural changes in trypamostigote form of Trypanosoma cruzi Y assessed as intense cytoplasmic vacuolization at 2 times IC50 after 24 hrs by uranyl acetate/lead citrate staining based transmission electron microscopic analysis; type: functional, organism-based; procedure, shortened: as §1
[10] = test system: Trypanosoma cruzi; assay: Induction of ultrastructural changes in trypamostigote form of Trypanosoma cruzi Y assessed as abnormal chromatin condensation at 2 times IC50 after 24 hrs by uranyl acetate/lead citrate staining based transmission electron microscopic analysis; type: functional, organism-based; procedure, shortened: as §1
[11] = test system: Trypanosoma cruzi; assay: Induction of ultrastructural changes in trypamostigote form of Trypanosoma cruzi Y assessed as blebs in flagellum at IC50 after 24 hrs by scanning electron microscopic analysis; type: functional, organism-based; procedure, shortened: as §2
[12] = Selectivity index, ratio of MNTD90 for cytotoxicity against BALB/c mouse splenocytes to IC50 for trypamostigote form of Trypanosoma cruzi Y infected in African green monkey Vero cells; type: toxicity, cell-based; conditions: read-out: Selectivity Index
[13] = test system: Trypanosoma cruzi; assay: Induction of apoptosis in trypamostigote form of Trypanosoma cruzi Y assessed as necrotic cells at 5 uM after 24 hrs by Annexin V-FITC/propidium iodide staining based flow cytometry; type: functional, organism-based; procedure, shortened: as §3
[14] = test system: Trypanosoma cruzi; assay: Induction of apoptosis in trypamostigote form of Trypanosoma cruzi Y assessed as early apoptotic cells at 5 and 25 uM after 24 hrs by Annexin V-FITC/propidium iodide staining based flow cytometry; type: functional, organism-based; procedure, shortened: as §3
[15] = test system: Trypanosoma cruzi; assay: Induction of apoptosis in trypamostigote form of Trypanosoma cruzi Y assessed as late apoptotic cells at 5 uM after 24 hrs by Annexin V-FITC/propidium iodide staining based flow cytometry; type: functional, organism-based; procedure, shortened: as §3
[16] = test system: Trypanosoma cruzi; assay: Induction of apoptosis in trypamostigote form of Trypanosoma cruzi Y assessed as necrotic cells after 24 hrs by Annexin V-FITC/propidium iodide staining based flow cytometry; type: functional, organism-based; procedure, shortened: as §3
[17] = Cytotoxicity against BALB/c mouse splenocytes assessed as highest non-toxic concentration causing >90 % incorporation of [3H]-thymidine after 24 hrs by beta counting method; type: cell-based, Splenocyte; conditions: read-out: MNTD90
Procedure, shortened: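 BALB/c mouse splenocytes at 5 × 10^6 cells/well in RPMI-1640 with 10% inactivated FBS. Compounds were dissolved in DMSO (10 mg/mL stock) and serially diluted to 1.0, 5.0, 10, 25, 50 and 100 (final), in triplicate. Controls were saponin and medium with DMSO. 3H-thymidine was added, then 24 h at 37 °C, 5% CO2, and beta counting. Untreated = 100%; >90% incorporation counted as nontoxic.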

[18] = test system: Trypanosoma cruzi; assay: Induction of ultrastructural changes in trypamostigote form of Trypanosoma cruzi Y assessed as alterations in reservosome at 2 times IC50 after 24 hrs by uranyl acetate/lead citrate staining based transmission electron microscopic analysis; type: functional, organism-based; procedure, shortened: as §1
[19] = test system: Trypanosoma cruzi; assay: Induction of apoptosis in trypamostigote form of Trypanosoma cruzi Y assessed as necrotic cells at 25 uM after 24 hrs by Annexin V-FITC/propidium iodide staining based flow cytometry relative to untreated control; type: functional; procedure, shortened: as §3
[20] = test system: Trypanosoma cruzi; assay: Induction of apoptosis in trypamostigote form of Trypanosoma cruzi Y assessed as late apoptotic cells at 25 uM after 24 hrs by Annexin V-FITC/propidium iodide staining based flow cytometry relative to untreated control; type: functional; procedure, shortened: as §3
[21] = test system: Trypanosoma cruzi; assay: Induction of ultrastructural changes in trypamostigote form of Trypanosoma cruzi Y assessed as intense cytoplasmic vacuolization at IC50 after 24 hrs by uranyl acetate/lead citrate staining based transmission electron microscopic analysis; type: functional, organism-based; procedure, shortened: as §1
[22] = test system: Trypanosoma cruzi; assay: Induction of ultrastructural changes in trypamostigote form of Trypanosoma cruzi Y assessed as abnormal chromatin condensation at IC50 after 24 hrs by uranyl acetate/lead citrate staining based transmission electron microscopic analysis; type: functional, organism-based; procedure, shortened: as §1
[23] = test system: Trypanosoma cruzi; assay: Induction of apoptosis in trypamostigote form of Trypanosoma cruzi Y assessed as late apoptotic cells after 24 hrs by Annexin V-FITC/propidium iodide staining based flow cytometry; type: functional, organism-based; procedure, shortened: as §3
[24] = test system: Trypanosoma cruzi; assay: Induction of ultrastructural changes in trypamostigote form of Trypanosoma cruzi Y assessed as shortening of flagellum at 2 times IC50 after 24 hrs by scanning electron microscopic analysis; type: functional, organism-based; procedure, shortened: as §2
[25] = test system: Trypanosoma cruzi; assay: Induction of ultrastructural changes in trypamostigote form of Trypanosoma cruzi Y assessed as alterations in reservosome at IC50 after 24 hrs by uranyl acetate/lead citrate staining based transmission electron microscopic analysis; type: functional, organism-based; procedure, shortened: as §1
[26] = Lipophilicity, log P of compound; type: physicochemical; conditions: octanol/water

For `O=C1c2ccccc2C(=O)N1C/C=N/N=c1\scc(-c2cccc([N+](=O)[O-])c2)n1-c1ccccc1`, the IC50 [1] was 0.9 µM, the Activity [2] was “Active” and the IC50 [3] was 6 µM. For the same compound, the Activity [4] was “Active”, the Activity [5] was “Active” and the Activity [6] was “Active”. For the same compound, the Activity [7] was “Dose-dependent effect”, the Activity [8] was “inactive” and the Activity [9] was “Active”. The Activity [10] was “Active”, the Activity [11] was “Active” and the selectivity ratio [12] was 115. The Activity [13] was “inactive”, the Activity [14] was “inactive” and the Activity [15] was “inactive”. For the same compound, the Activity [16] was “Dose-dependent effect”, the MNTC at 24 h [17] was 103 µM and the Activity [18] was “Active”. The Activity [19] was 11%, the Activity [20] was 11% and the Activity [21] was “Active”. For the same compound, the Activity [22] was “Active”, the Activity [23] was “Dose-dependent effect” and the Activity [24] was “Active”. The Activity [25] was “Active”.
Work on `O=C1c2ccccc2C(=O)N1C/C=N/N=c1\scc(-c2ccc3ccccc3c2)n1-c1ccccc1` yielded an IC50 [1] of 0.5 µM, an IC50 [3] of 11.9 µM and a selectivity ratio [12] of 410. The MNTC at 24 h [17] was 205 µM.
`O=C1c2ccccc2C(=O)N1Nc1nc(-c2ccc(Cl)cc2)cs1` gave an IC50 [1] of 86.2 µM, an IC50 [3] of 30.6 µM and an MNTC at 24 h [17] of 2.8 µM.
Compound `O=C1c2ccccc2C(=O)N1C/C=N/N=c1/[nH]c(CCl)cs1` has an IC50 [1] of 2.2 µM, an IC50 [3] of 85.7 µM and a selectivity ratio [12] of 33.5. For the same compound, the MNTC at 24 h [17] was 73.7 µM.
Compound `Cc1sc(NN2C(=O)c3ccccc3C2=O)nc1-c1ccc(Br)cc1` has an IC50 [1] of 38.2 µM, an IC50 [3] of 13.9 µM and an MNTC at 24 h [17] of 2.4 µM.
`O=C(Cn1ccnc1[N+](=O)[O-])NCc1ccccc1` [BENZNIDAZOLE] showed an IC50 [1] of 6.3 µM, a selectivity ratio [12] of 15.2 and an Activity [19] of 56%. It also gave an Activity [20] of 56%.
Work on `COc1ccc(-c2csc(NN3C(=O)c4ccccc4C3=O)n2)cc1` yielded an IC50 [1] of 50.3 µM, an IC50 [3] of 6.4 µM and an MNTC at 24 h [17] of 14.2 µM.
`NC(=S)NN1C(=O)c2ccccc2C1=O` gave an IC50 [1] of 52 µM, an IC50 [3] of 56.8 µM and an MNTC at 24 h [17] of 4.5 µM.
`Cc1ccc(-c2cs/c(=N\N=C\CN3C(=O)c4ccccc4C3=O)n2-c2ccccc2)cc1` showed an IC50 [1] of 33.3 µM, an IC50 [3] of 57.8 µM and an MNTC at 24 h [17] of 221 µM.
With `O=C1c2ccccc2C(=O)N1Nc1nc(-c2ccc([N+](=O)[O-])cc2)cs1` the IC50 [1] was 84.9 µM, the IC50 [3] was 13.3 µM and the MNTC at 24 h [17] was 2.7 µM.
Compound `O=C1c2ccccc2C(=O)N1C/C=N/N=c1\scc(-c2ccc(Br)cc2)n1-c1ccccc1` has an IC50 [1] of 9.7 µM and an MNTC at 24 h [17] of 96.6 µM.
Compound `O=C1c2ccccc2C(=O)N1C/C=N/N=c1\scc(-c2ccc(F)cc2)n1-c1ccccc1` has an IC50 [1] of 73.8 µM and an MNTC at 24 h [17] of 219 µM.
Work on `O=C1c2ccccc2C(=O)N1Nc1nc(CCl)cs1` yielded an IC50 [1] of 54.4 µM, an IC50 [3] of 226 µM and a selectivity ratio [12] of 0.3. The MNTC at 24 h [17] was 17 µM.
`Cc1ccc(-c2csc(NN3C(=O)c4ccccc4C3=O)n2)cc1` showed an IC50 [1] of 107 µM, an IC50 [3] of 70.4 µM and an MNTC at 24 h [17] of 14.9 µM.
`O=C1c2ccccc2C(=O)N1Nc1nc(-c2ccccc2)cs1` gave an IC50 [1] of 108 µM, an IC50 [3] of 70.2 µM and a logP [26] of 3.98. The MNTC at 24 h [17] was 3.1 µM.
